Measurements reported in ChEMBL document CHEMBL5055684, “Into Deep Water: Optimizing BCL6 Inhibitors by Growing into a Solvated Pocket” (J Med Chem, 2021).

Experiments:
[1] = Permeability of the compound by PAMPA; assay type: ADME; conditions: read-out: permeability (converted)
[2] = biological target: B-cell lymphoma 6 protein (Homo sapiens, UniProt P41182); test: Inhibition of BCOR peptide binding to human BCL6 expressed in Escherichia coli measured after 270 mins by BCOR ULight TR-FRET assay
Outline: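 Biochemical TR-FRET assay with the BTB domain of BCL6 (not full-length protein) and a short corepressor-derived peptide, measuring inhibition of their binding. The result is reported as an IC50.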

Mus musculus = test: Toxicity in BALB/c mouse at 1 mg/kg, iv or 5 mg/kg, po; assay type: organism-based; conditions: in vivo
[3] = Plasma concentration in BALB/c mouse assessed as unbound fraction at 1 mg/kg, iv or 5 mg/kg, po; assay type: ADME, organism-based
Outline: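 Unbound fraction measured by equilibrium dialysis in mouse plasma.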

Row | Compound | Papp [1] [nm/s] | also measured
1 | CNC(=O)C(C)Nc1cc(=O)n(C)c2ccc(Nc3ccnc(Cl)c3C#N)cc12 (centres undefined) | < 2 | 
2 | Cc1nnc(C(C)Nc2cc(=O)n(C)c3ccc(Nc4ccnc(Cl)c4C#N)cc23)o1 (centres undefined) | < 2 | 
3 | CC(Nc1cc(=O)n(C)c2ccc(Nc3ccnc(Cl)c3C#N)cc12)c1ncc(C2CC2)cn1 (centres undefined) | 140 | 
4 | CNC(=O)COc1cc2cc(Nc3nc(N4CCC(C(=O)N(C)C)CC4)ncc3Cl)cc(OC)c2n(C)c1=O |  | IC50 [2]: < 0.03 µM
5 | CC(Nc1cc(=O)n(CC2CC2)c2ccc(Nc3ccnc(Cl)c3C#N)cc12)c1ncccn1 (centres undefined) | 85 | 
6 | Cn1c(=O)cc(NC(C)(C)c2ncc(C3CC3)cn2)c2cc(Nc3ccnc(Cl)c3C#N)ccc21 | 350 | Activity (Mus musculus): Non-Toxic; fraction unbound [3]: 0.013

Further lines, with some results ahead:

Row | Papp [1] [nm/s] | Compound | also measured
7 | 10 | CC(Nc1cc(=O)n(C)c2ccc(Nc3ccnc(Cl)c3C#N)cc12)c1ncco1 (centres undefined) | 
8 | 56 | Cc1cnc(C(C)Nc2cc(=O)n(C)c3ccc(Nc4ccnc(Cl)c4C#N)cc23)nc1 (centres undefined) | 
9 | 210 | CC(Nc1cc(=O)n(CC2CCC2)c2ccc(Nc3ccnc(Cl)c3C#N)cc12)c1ncccn1 (centres undefined) | 
10 | 18 | CC(Nc1cc(=O)n(C)c2ccc(Nc3ccnc(Cl)c3C#N)cc12)c1ncn(C)n1 (centres undefined) | 
11 | 8 | C[C@@H](Nc1cc(=O)n(C)c2ccc(Nc3ccnc(Cl)c3C#N)cc12)c1ncccn1 | 
12 | 18 | Cn1c(=O)cc(NC(C)(C)c2ncccn2)c2cc(Nc3ccnc(Cl)c3C#N)ccc21 | 
